Screens (PubChem)
Rows were chosen to be rich in hits. Some 2.8% of all compounds tested hit in one or more screens of this group.
MC4R antagonist – antagonists of human melanocortin 4 receptor (MC4R) | P32245 | MC4R-expressing cells, MTII-stimulated cAMP, LANCE TR-FRET | inhibition, % at 6.5 µM | hit rate 0.48% among 360,000 | AID 540295;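 active = inhibition above its plate's cutoff, the mean of tested wells on that plate plus 3 SD, cut at about 29% in these data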
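material = U2OS cells stably expressing human melanocortin 4 receptor (MC4R) | also added = Melanotan II challenge | dosing = single nominal compound dose of 6.5 µM | detection = TR-FRET with Eu-cAMP and labeled anti-cAMP, 671 nm | replication = singlicate | timing = compound 30 min, challenge 1 h, detection 1 h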
MC4R barr agon – activates human MC4R beta-arrestin recruitment | U2OS MC4R beta-arrestin complementation, luminescence; percent of melanotan II response, DMSO zero | activation, % at 8.9 µM | P32245 | AID 540308 | hit rate 0.98% among 360,000;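 active = activation above a per-plate cutoff, the mean activation of sample wells on that plate plus 3 SD, cut at about 8% in these data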
EBI2 antag – blocks human EBI2 receptor beta-arrestin signaling | inhibition, % at 5 µM | hit rate 0.81% among 360,000 | EBI2 beta-arrestin recruitment, luminescence, 7a,25-OHC stimulated | P32249; in the data active = inhibition above about 38%;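 also: enzyme fragment complementation signal reports receptor beta-arrestin coupling in cells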
m5-HT2A agonist – activates the mouse 5-HT2A serotonin receptor; P35363; CHO-K1 mHTR2A beta-arrestin complementation, luminescence; percent of 30 µM serotonin response; activation, % at 7.6 µM; hit rate 0.66% among 360,000; AID 624169;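 active = activation above a run cutoff, the mean activation of all tested compounds plus 3 SD, cut at about 14% in these data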
Target sequence (P35363 whole entry, looked up): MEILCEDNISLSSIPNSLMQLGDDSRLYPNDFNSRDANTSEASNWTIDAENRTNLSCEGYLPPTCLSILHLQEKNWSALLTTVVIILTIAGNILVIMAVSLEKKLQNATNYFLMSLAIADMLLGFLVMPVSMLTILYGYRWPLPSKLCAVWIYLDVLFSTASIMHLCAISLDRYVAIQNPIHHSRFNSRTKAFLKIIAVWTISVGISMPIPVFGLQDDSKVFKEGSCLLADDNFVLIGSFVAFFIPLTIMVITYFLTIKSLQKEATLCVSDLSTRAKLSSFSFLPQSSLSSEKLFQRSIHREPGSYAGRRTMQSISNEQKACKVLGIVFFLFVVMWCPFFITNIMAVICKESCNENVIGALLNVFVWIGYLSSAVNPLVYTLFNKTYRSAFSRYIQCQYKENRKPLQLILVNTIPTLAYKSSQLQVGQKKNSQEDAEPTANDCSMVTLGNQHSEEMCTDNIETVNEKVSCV
cAMP nonselect – U2OS forskolin cAMP inhibition counter-screen | shares compounds with MC4R antagonist | parental U2OS, LANCE TR-FRET | inhibition, % at 6.5 µM | hit rate 26% among 1,600 | AID 602193;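 active = mean inhibition over triplicates above the low-control well mean plus 3 SD, set per campaign, cut at about 13% in these data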;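 also: signal is single emission at 671 nm which falls as cellular cAMP rises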
MC4R antag conf – human MC4R cAMP antagonism confirmation; shares compounds with MC4R antagonist; MC4R-expressing cells, MTII-stimulated cAMP, TR-FRET; inhibition, % at 6.5 µM; hit rate 27% among 1,600; AID 602195; in the data active = inhibition above about 29%
Large screens that a line does not name were inactive (follow-up assays come after a bar, where shown); ! = a repeat was not active.

CC(C)Sc1cc(Cl)nc(NC(=O)Nc2ccccc2)n1	MC4R antagonist 30.6 | cAMP nonselect 17.0 | MC4R antag conf 39.5
CCn1c(SCC(=O)NCc2cccs2)nnc1-c1cccs1	none
NS(=O)(=O)c1ccc(NC(=O)COC(=O)c2ncc(Cl)c(Cl)c2Cl)cc1	MC4R antagonist 32.2 | cAMP nonselect inactive | MC4R antag conf 28.9
Cc1cc(C(=O)O)ccc1-n1c(C)cc(/C=C(/C#N)C(=O)Nc2ccccc2)c1C	MC4R antagonist 31 | cAMP nonselect inactive | MC4R antag conf inactive
Cc1cccc(CSCCNC(=O)COc2ccc(Cl)cc2)c1	none
CC1(Oc2cccc(F)c2)CCN(Cc2csc3ccccc23)C1 (stereo not given)	none
O=C(Nc1nnc(C2CCCC2)s1)C1CCN(S(=O)(=O)c2ccc(Cl)cc2)CC1	MC4R antagonist 29.9 | cAMP nonselect inactive | MC4R antag conf inactive
CN(C)C(=O)[C@H]1C[C@H]1[C@@H](O)[C@H](CO)NC(=O)[C@H](Cc1ccccc1)NC(=O)OC(C)(C)C	none
O=C(OCC(=O)N1CCCC1=O)c1ncc(Cl)c(Cl)c1Cl	MC4R antagonist 31.0 | cAMP nonselect inactive | MC4R antag conf inactive
COc1cc(NC(=O)C2=C(N3CCOCC3)/C(=C/c3ccc(Cl)cc3)CC2)cc(OC)c1OC	MC4R antagonist 28.7 | cAMP nonselect inactive | MC4R antag conf inactive
COc1cccc(CC(=O)Nc2nc(-c3cc(OC)ccc3OC)cs2)c1	MC4R antagonist 34.5 | cAMP nonselect inactive | MC4R antag conf inactive
Cc1ccc(CNC(=O)C2CCC(=O)N(CCc3ccc(Cl)cc3)C2)s1 (stereo not given)	none
COc1cc(C2N(c3ccc(Cl)cc3)C(=O)C3CCCN32)cc(OC)c1OC (stereo not given)	none
COc1cc2c(cc1OC)C(c1cccs1)N(C(=O)c1ccc(S(=O)(=O)N(C)C)cc1)CC2 (stereo not given)	none
COc1ccc(CN2C(=O)COc3ccccc3C2c2nc3ccccc3[nH]2)cc1 (stereo not given)	none (no result: MC4R antagonist, MC4R barr agon)
O=C(c1cnc(Cl)c(Cl)c1)N1CCN(S(=O)(=O)c2ccc3ccccc3c2)CC1	MC4R antagonist 36 | cAMP nonselect 17 | MC4R antag conf 54
CCOc1cc(/C=C2\N=C(C)OC2=O)cc(Br)c1OCC(=O)OC	MC4R antagonist 44.2 | cAMP nonselect inactive | MC4R antag conf inactive
O=C(CCC1CCCN(Cc2ccc3c(c2)OCCO3)C1)NCc1ccccc1F (stereo not given)	MC4R antagonist 29 | cAMP nonselect inactive | MC4R antag conf inactive
COc1ccccc1NC(=O)c1cc2ccccc2o1	none
CCOc1ccc2c(ccc(/C=C/c3cc(C)c4cccnc4c3O)[n+]2C)c1	MC4R antagonist 50 | cAMP nonselect inactive | MC4R antag conf 38
N#Cc1ccc(NCC(=O)N2CCN(S(=O)(=O)c3ccccc3)CC2)cc1	none
CCOc1ccccc1/C=C(\C#N)C(=O)Nc1cccc(C(=O)O)c1	MC4R antagonist 38 | cAMP nonselect inactive | MC4R antag conf inactive
COCCNC(=O)C(c1ccc(C)o1)N(C(=O)c1snc(C(N)=O)c1N)c1ccc(C)cc1 (stereo not given)	none
Cc1cc(Oc2ccc(C)c(Cl)c2)nc(SCC(=O)c2ccccc2)n1	MC4R antagonist 45 | cAMP nonselect 23 | MC4R antag conf 47
CCCCCc1c2c(cc(O)c1C(=O)O)OC(=O)c1cc(C(=O)CCCC)c(OC)cc1O2	none
CNC(=O)NC(=O)CSc1nc(-c2cccs2)c(C#N)c(=O)[nH]1	MC4R antagonist 121 | cAMP nonselect 87 | MC4R antag conf 153
S=c1[nH]nc(-c2cccc(Br)c2)o1	MC4R antagonist 46 | cAMP nonselect 16 | MC4R antag conf inactive
COCC(C)NC(=O)c1cc(OC)cc(OC)c1 (stereo not given)	MC4R antagonist 36 | cAMP nonselect inactive | MC4R antag conf inactive
O=C1C(SCCO)=C(SCCO)C(=O)c2ccccc21	MC4R antagonist 97.4 | cAMP nonselect 102.4 | MC4R antag conf 142.8
C[C@@H]1CN([C@H](C)CO)C(=O)CCCn2nncc2CO[C@H]1CN(C)C(=O)c1ccc2ccn(C)c2c1	none
COc1cccc(C=C(C(C)=O)C(=O)c2ccccc2)c1	none (no result: MC4R antagonist, MC4R barr agon)
Cc1ccccc1N(CC(=O)NC1CCCCC1)C(=O)CNC(=O)c1cccs1	MC4R antagonist 30 | cAMP nonselect inactive | MC4R antag conf inactive
O=C(Nc1cc(S(=O)(=O)N2CCCCC2)ccc1Cl)c1ccccc1NS(=O)(=O)c1ccc(F)cc1	MC4R antagonist 30.6 | cAMP nonselect inactive | MC4R antag conf inactive
O=C(c1ccco1)N1CCN(Cc2c(Cl)cccc2Cl)CC1	none
CCCOc1ccc(F)cc1-c1cc(C(=O)NCc2cccc(C(F)(F)F)c2)[nH]n1	none
CCOC(=O)C(C)(C)NS(=O)(=O)c1ccc(Cl)c([N+](=O)[O-])c1	MC4R antagonist 40 | cAMP nonselect 21 | MC4R antag conf 35
Cc1ccc(S(=O)(=O)NC2CCCc3ccccc32)cc1C (stereo not given)	MC4R antagonist 31 | cAMP nonselect inactive | MC4R antag conf inactive
CCC1=C(Nc2ccccc2)COC1=O	none
CCOC(=O)N(C)c1c(CC)nc2c(OCc3cc(Cl)cc(Cl)c3)cccn12	none
Nc1[nH]c(C(=O)c2ccccc2)c(-c2ccc(Cl)cc2Cl)c1C(=O)c1ccc(Br)cc1	none (no result: MC4R antagonist, MC4R barr agon)
CCOc1ccc2cc(C#N)c(SCC(=O)N3CCC(C)CC3)nc2c1	none
Cc1ccc(CN2C(=O)CSCC2(C)C(=O)NC(C)C)cc1 (stereo not given)	none (no result: MC4R antagonist, MC4R barr agon)
Cc1ccc(S(=O)(=O)N2C(=O)CCC2C(=O)N2CCCCC2)cc1 (stereo not given)	none
CC(C)(C)NC(=O)N1CCn2cccc2C1c1ccccc1F (stereo not given)	MC4R antagonist 30 | cAMP nonselect inactive | MC4R antag conf inactive
CCOc1ccc(NS(=O)(=O)c2cc(OC)ccc2OC)cc1	none
Cn1c(-c2ccccc2)n[nH]c1=S	MC4R antagonist 33 | cAMP nonselect inactive | MC4R antag conf inactive
COc1cc2c(cc1NC(=O)CN1C(=O)NC3(CCc4ccccc43)C1=O)oc1ccccc12 (stereo not given)	MC4R antagonist 44 | cAMP nonselect inactive | MC4R antag conf inactive
COc1cccc(NS(=O)(=O)c2ccc3[nH]cc(C(=O)NCCC(C)C)c(=O)c3c2)c1	MC4R antagonist 29 | cAMP nonselect inactive | MC4R antag conf inactive
CC1=C/C(=N\OS(=O)(=O)c2ccccc2)C(C)=CC1=O	MC4R antagonist 68 | cAMP nonselect 39 | MC4R antag conf 76
